Data set [1] is described as follows: Absolute fluorescence quantum yield. The conditions noted are these: Seronorm vs glucose solution. Format: physicochemical.
Data set [2] is described as follows: In vitro photoacoustic spectra and signal vs concentration in agar phantom. It is filed as physicochemical. As to conditions: in glucose solution 5.5% and serum; spectra 680–970 nm, step 5 nm. Summed up:
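Dyes were diluted in 5.5% glucose (plus 5% DMSO for the conjugate) or incubated 1 h at RT in human serum (HSA 47.8 g/L). Samples were loaded in PE-100 tubes in 2% agar phantoms and read at 21 MHz, 40 dB gain, persistence 3, 680–970 nm in 5 nm steps. Signals were normalized to diluted India ink. Peak signal was plotted against concentration and slopes (μM−1) compared. Data are mean ± SD.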

The subject of data set [3] is U-87MG tumors (high αvβ3 expression). Description: In vivo photoacoustic imaging of tumor uptake, U-87MG xenograft. Details: species or system BALB/c nu/nu mice. The conditions noted are these: U-87MG tumor bearing mice, n = 5/group.
In data set [4] the test system is tumor, brain, lung, liver, kidneys, heart and spleen. Description: Ex vivo optical imaging of harvested organs and tumors. It is filed as in vivo, BALB/c nu/nu mice. As to conditions: 24 h post-injection, 200 nmol i.v., harvested organs, n = 5/group. Summed up: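 Nude mice bearing s.c. right-flank xenografts (5 million A431 or 2 million U-87MG cells, ~14 days) received 200 nmol test compound or parent dye in 0.2 mL i.v. via the tail vein (n=5/group). At the end, FITC-albumin (100 mg/kg i.v.) was given 5 min before sacrifice. Tumor and organs were excised for optical imaging, with tumor ROIs and no background correction.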

The next data set concerns U-87MG tumors. Description: Fluorescence microscopy of U-87MG tumor cryosections. Format: in vivo, BALB/c nu/nu mice. The conditions noted are these: U-87MG tumors excised 24 h after injection. In short, it runs like this: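 U-87MG tumors were excised 24 h after i.v. test compound or parent dye, with FITC-albumin given 5 min before sacrifice to estimate permeability. Tumors were embedded in OCT, fresh-frozen in ice-cold isopentane, and cryosectioned. Probe and FITC distribution were viewed by fluorescence stereomicroscopy.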

The conditions of data set [5]: no reference given, cited from earlier work.

Consider `CC1(C)C(/C=C/C=C/C=C/C=C2\N(CCCCS(=O)(=O)O)c3ccc4ccccc4c3C2(C)C)=[N+](CCCCS(=O)(=O)[O-])c2ccc3ccccc3c21` [ICG, Indocyanine green], for which, in data set [1], the “increase of fluorescence efficiency in Seronorm compared to glucose solution” value was 5 fold. The molecule also displayed a maximum photoacoustic peak in data set [2] of 800 nm. The “time of peak photoacoustic signal in tumor post-injection” value in data set [3] (200 nmol i.v. tail vein) was 15 min. In data set [3] (200 nmol i.v.), the “photoacoustic signal reduction at 60 min compared to 15 min” value is reported as 70%. Moreover, the “ex vivo optical imaging, organ distribution” value in data set [4] was “accumulated mainly in liver and kidney”. In the data set with U-87MG tumors, the “microscopic fluorescence distribution in tumor cryosections” value was “only a patchy and weak signal”. Besides, in data set [5] (in human), the blood half-life was 3 to 5 min. Also, in data set [5], the photostability entry is “low photostability” and the “solubility in aqueous media” value is recorded as “low solubility in aqueous media with strong tendency to form aggregates”.

The record behind these values is article PMC6086215 (Photoacoustics, 2018).
